Reference: the EternaBench riboswitch data

System: MS2 coat protein
Assay: apparent Kd, MS2 coat protein; higher = weaker binding; RNA-MaP array; FMN 200 µM where present
Procedure, shortened: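 Designs were transcribed by stalled E. coli RNA polymerase on Illumina sequencing-chip clusters. They were titrated with SNAP-549-labelled MS2 coat protein from 0.7 or 1.5 nM, doubling to 3 µM, without and then with constant ligand. Buffer: 100 mM Tris-HCl pH 7.5, 80 mM KCl, 4 mM MgCl2, BSA, DTT, yeast tRNA, Tween-20. Green signal was normalised to red-channel RNA signal and control-cluster median Fmax. Apparent Kd is the median of filtered per-cluster binding-curve fits.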

[1] = designed as: ON switch for flavin mononucleotide, no ligand
[2] = ligand present: flavin mononucleotide, designed as: ON switch for flavin mononucleotide
[3] = designed as: OFF switch for flavin mononucleotide, no ligand
[4] = ligand present: flavin mononucleotide, designed as: OFF switch for flavin mononucleotide

Sequence | apparent Kd [1] [nM] | apparent Kd [2] [nM] | apparent Kd [3] [nM] | apparent Kd [4] [nM]
AAUAAUUAGUAAGGAUAUACUAGCGAUUAGCUUGUAGAAGGUACAGUCUUAUGUAUAACAAAUUAACAUGAGGAUCACCCAUGU | 10.2 | 7.39 |  | 
GUCGGAAACGACAAAAGUAUGGAUCCAGAAGGCAUGAACAUGAGGAUCACCCAUGUCUAAAGAUAUGAGGAUAUGGAUCCAUAC | 6.66 | 4.44 |  | 
GUCAGCUCGUGAGGAUAUACAACACUGCUUCGGCAGUGUAUUAAGAUCACAUGAGGAUCACCCAUGUAGAAGGCACGGGCUGAU |  |  | 14 | 323
GCGCAUUUAAGAUUUAUAUAAUUUUCAGAAGGUGAAUAGUCGACAUGAGGAUCACCCAUGUAAUUCAAGGAUAUGAUUUAGCGC | 59.6 | 10.1 |  | 
CGGACGUCAGGAUAUCUGAUGUCUAACUUCGGUUAGACAUCAGAGAAGGGACAUGAGGAUCACCCAUGUCCGAG |  |  | 22.2 | 16.9
AUACAUGAGGAUCACCCAUGUAAUUAAUUAACUUGUAAGAUCAAGGAUAUCAGCUCGAAUAGAGCUGAGAAGGUGAUCACAUGU | 179 | 220 |  | 
GUCAUGUGAGGAUAUGUAUUGCGCAUGCCGAAAACAUGGCGGCAGAAGGCACAUGAGGAUCACCCAUGUGGGUU |  |  | 62.7 | 34.4
AGAAUUGGUAGAUAAAAGGUCACACAGGAUAUACUCCCAACAUGAGGAUCACCCAUGUACUGGCGGUAGAAGGGUGGGAUCCUC | 33.6 | 8.52 |  | 
UGUGUGAGACAGGAUAUGCCGGAUGAAAGGCAGGUAGAAGGGUCUACAUGAGGAUCACCCAUGUGGCCGGUUGG |  |  | 17.4 | 18.7
UUUUAUAGAACAGGAUAUGUGGGCGGGUCCGACGGGAUCCACCACAUGAGGAUCACCCAUGUGACACAGAAGGGUUCCAGAAAC | 474 | 24.2 |  | 
UUCGAAUUGUAGGAUAUUUUGCCCGAUUGGGCGGGAGAAGGGCAGACAUGAGGAUCACCCAUGUGUCAGGCAGU |  |  | 40.8 | 40.5
GCAGGAUAAGUGAGGAUAUACCUCUGGAUACAGAGGUAGAAGGUACAUGAGGAUCACCCAUGUCUAUAACCUGC |  |  | 14.6 | 16.1
AGCCGAAGCGCAGGAUAUACAUGUAUACAUGAGGAUCACCCAUGUAGCAACACGUGGUAGUGAUUGUAGAAGGGUGCUCGGCGC | 32.8 | 30 |  | 
GGAACAACAUGAGGAUAUCGAUGAGUAUAGAGUCGAGAAGGCAUGUCAUAAGACAUGAGGAUCACCCAUGUAGUUACAAUACCA | 1010 | 69.2 |  | 
GCCAGGCAUGUAGGAUAUCCAUUGCGUCGCGUUGGAGAAGGGCAACACACAUGAGGAUCACCCAUGUGGUCACCCAUGUAGUGU |  |  | 489 | 524
GUGAUCCCGGUUAGGAUAUUAGUGAUGUACACCUCUGAGAAGGGACAUGAGGAUCACCCAUGUCGCCUUGAAAC |  |  | 17.7 | 22.6
UUAAAAGUGACAUGAGGAUCACCCAUGUGAAUUAGUAGUAGCAGAAGGCACGUGGGAAGACCAAGUGAGGAUAUGUAGCUUUAA | 515 | 44 |  | 
UGUGUGUGGGCAGGAUAUGCGUGAAGAUGUAUGAUGUAGUGUGAUGUAACAUGAGGAUCACCCAUGUAGAAGGGCCGGUGUGUG |  |  | 124 | 129
UGAUUUCAUGUAGGAUAUGCUUGGCGAAGCUACGCAGAAGGACAUGAGGAUCACCCAUGUUUUAGCGUCUGAGUAUAGAUUCUA |  |  | 30.6 | 187
ACAAAUGGAGGAUAUACAUGAGGAUCACCCAUGUUUAUCCUACAUAUGUGAUACUCAUGUAGAAGGCCAUUUGA |  |  | 13.1 | 12.6
UUACCUUAUGAGAAGGCGAUCAUGAAACAUGAUCGAGGAUAUCAUGUAAACAUGAGGAUCACCCAUGUAUGGGUAUUAUGGUAA | 213 | 28.5 |  | 
AAUUAGGUCACAGGAUAUACAACUUCCAUUGCUGUAGAAGGGUGUCACAUACUUAGCUGACAUGAGGAUCACCCAUGUAUCCAC | 243 | 95.2 |  | 
GAUCGUUCUGUUAGGAUAUGCUUUGGGCUUCCGCAGUAGAAGGAACAUGAGGAUCACCCAUGUCCGAUGCCGUC |  |  | 25.6 | 28.1
GGAGCACACAUUAACAUGAGGAUCACCCAUGUCAAAAGACAUGAGGAUAUGGAUCCGAAAAGGAUCCAGAAGGCAUGGCGCUCC | 103 | 9.9 |  | 

Sequence | apparent Kd [1] [nM] | apparent Kd [2] [nM] | apparent Kd [3] [nM] | apparent Kd [4] [nM]
AAUAAACUCACAGGAUAUAGCAGAGGUCGCGUGAACUUACAGACGACGAGGCUAGAAGGGUGACCACAUGAGGAUCACCCAUGU | 312 | 65.4 |  | 
UGGUACAUGGGAGGAUAUCAUGUUCUUACAUGAGGAUCACCCAUGUCGAUGGAGACAUCGGAGAUUGAGAAGGCCCAUGUACCU | 1070 | 54.2 |  | 
AAAUUUAACGAAGGAUAUGCUGACAUGAGGAUCACCCAUGUGUGCUUUGUGUUGCUGAAACGGGAGCAGAAGGUCGUAUACAUA |  |  | 82.5 | 82.5
GUAGAACAUGAGGAUCACCCAUGUGAAGACGCAUGAGGAUAUAUACGUAAAUAGCAUACGAUAGAAGGCAUGAUAA | 51.8 | 26.8 |  | 
CCGGGACAUGAGGAUCACCCAUGUUUCGUUUAUAGUAAAGCACAGGAUAUGAUGAAACAGGUUUCUCAGAAGGGUGUUCCGAAA | 63.2 | 67.8 |  | 
AGUGUUGGAGGAUAUACAUGAGGAUCACCCAUGUACAUCACACAGUAUAUCAAACCAUGUAGAAGGCCAAUACA |  |  | 18.2 | 36.4
CUUUUAUAAUAGAAGGUAGACUUUAAGUGGAUCACCCAUGUGUAGGUACUAAGGAUAUGUAGUUACAUGAGGAUCACCCAUGUU | 172 | 143 |  | 
AAUUACAUGUAGAAGGUACUUAAUUAAGUGUUGUAAGGAUAUACCAAUUUAUUAGUUUUAAAGAUACAUGAGGAUCACCCAUGU | 10.6 | 9.2 |  | 
CGUAGGAUCCAGAAGGCAUGAACAUGAGGAUCACCCAUGUUAAAAUACAUGAGGAUAUGGAUCCUACGAAAAGUGCGAAAGCAC | 5.75 | 4.99 |  | 
AUUUAACAUGAGGAUCACCCAUGUGAGGAUAUGUCCAUUUUAAACAAAUAGGAUAUGGACAGAAGGCACACCGG |  |  | 162 | 366
CGAUAUUAUGCAGGAUAUCUAUCUUGAAUGAGGAGAGAAGGGCAUAGGGAGACAUAAGCCUUAUUACAUGAGGAUCACCCAUGU |  |  | 11.2 | 9.38
CCUCUUGGGCAAGGAUAUCCUGCGCGGUUCCGGUUCGUGUCUGUCACAUGAGGAUCACCCAUGUGGGAGAAGGUGCCUGCGGUC |  |  | 17.9 | 24.2
UGUCGGAGCAGAGGAUAUUACAUGAGGAUCACCCAUGUAUCAACCAAUAGCUGGAAACAGCAAUGUAAGAAGGCUGCUCCGACA |  |  | 7.54 | 19.8
AAAAAACAUGAGGAUCACCCAUGUAAAAAAAUGGGAGGAUAUCUGAAUUAAUUAAAUUAAGGAGAAGGCCUAAAAA | 239 | 31.9 |  | 
GGCUGGUGACAGCAUCCAUCAAAACAUGAGGAUCACCCAUGUAGAAGGCUGUACGGUUACCGUACAGAGGAUAUACAAUGAUGA |  |  | 14.5 | 24.2
CGUAGGAUCCAGAAGGCAUGUACAUGAGGAUCACCCAUGUCAAUAGACAUGAGGAUAUGGAUCCUACGAAAAGUGCGAAAGCAC | 10.5 | 4.49 |  | 
GGCGGCGCGGGCCACCGCAAAACCAGAAGGACAUGAGGAUCACCCAUGUAACAAAACAGGGCGGUGUAGGAUAUGGCAGACCCG |  |  | 14.2 | 25
GCCAGGAUGUGAGGAUAUGCUGAGGAUAACUCAGCAGAAGGCACAUGAGGAUCACCCAUGUAAACUUAUAAUAAAUACCCUGGC |  |  | 13 | 28.4
UUUGUAUAGCAAGGAUAUGUUUAAUUAUAGUUGCCUCAUACAUGAGGAUCACCCAUGUUUUACUUACAGAAGGUGCAAUGAUUU |  |  | 316 | 317
AAAGAAAGGUCAGGAUAUCCGUUAGUCGCGCAAGGAGAAGGGACCUCAUGGGUGCUGACACAUGAGGAUCACCCAUGUAAAAUA |  |  | 65.5 | 23.1
CCCUCACCAGUCAGGAUAUCUUGUGCGAAAAUGCUAGAGAAGGGACAUGAGGAUCACCCAUGUGCCUGCAAGGA |  |  | 17.1 | 17.9
CCACGUCAGAUUAACAUGAGGAUCACCCAUGUCUUUUGACAUGAGGAUAUGGAUCCUAAUUGGAUCCAGAAGGCAUGGACGUGG | 963 | 96.9 |  | 
GGGCUGUCAGGAUAUGCUAGUGCUAGUGAAAGCUAGUGCUAGUAGAAGGGACAUGAGGAUCACCCAUGUGGCCC |  |  | 31.4 | 30.9
AAUAACAGAGGAUAUACUGUUUUAUGUGUUUGUUGUUUUGAACAUGAGGAUCACCCAUGUAGAAGGCUGAAUGA |  |  | 28.1 | 25.9
